# Laboratory results published in ChEMBL document CHEMBL3244012, “Guanylhydrazones with potential antileukemic activity. 2. Synthesis and structure-activity relationships of analogues of 4,4'-diacetyl-N,N'-diphenylurea bis(guanylhydrazone)” (J Med Chem, 1978).
# Key:
# TA3 = assay: Cytotoxicity against mouse TA3 cells assessed as growth inhibition after 3 days; format: functional; conditions: TA3, 72 h, read-out: ID50 (the source's name)
# In short: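 Mouse mammary adenocarcinoma TA-3 cells grown in stationary tubes in RPMI 1640 with 10% horse serum; 50 000 cells inoculated with compound in medium, incubated upright 3 days. Growth read by protein assay; control growth six- to tenfold. Five tubes per concentration; inhibitory compounds retested at least twice. ID50 = 50% inhibitory concentration, between-test variation within ±10%.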
# [1] = biological target: T1, DNA polymerase alpha catalytic subunit (Mus musculus) (UniProt P33609); assay: Inhibition of DNA polymerase alpha isolated from mouse L1210 cells assessed as reduction in DNA synthesis by cell-free system based assay
# T1 sequence (whole entry): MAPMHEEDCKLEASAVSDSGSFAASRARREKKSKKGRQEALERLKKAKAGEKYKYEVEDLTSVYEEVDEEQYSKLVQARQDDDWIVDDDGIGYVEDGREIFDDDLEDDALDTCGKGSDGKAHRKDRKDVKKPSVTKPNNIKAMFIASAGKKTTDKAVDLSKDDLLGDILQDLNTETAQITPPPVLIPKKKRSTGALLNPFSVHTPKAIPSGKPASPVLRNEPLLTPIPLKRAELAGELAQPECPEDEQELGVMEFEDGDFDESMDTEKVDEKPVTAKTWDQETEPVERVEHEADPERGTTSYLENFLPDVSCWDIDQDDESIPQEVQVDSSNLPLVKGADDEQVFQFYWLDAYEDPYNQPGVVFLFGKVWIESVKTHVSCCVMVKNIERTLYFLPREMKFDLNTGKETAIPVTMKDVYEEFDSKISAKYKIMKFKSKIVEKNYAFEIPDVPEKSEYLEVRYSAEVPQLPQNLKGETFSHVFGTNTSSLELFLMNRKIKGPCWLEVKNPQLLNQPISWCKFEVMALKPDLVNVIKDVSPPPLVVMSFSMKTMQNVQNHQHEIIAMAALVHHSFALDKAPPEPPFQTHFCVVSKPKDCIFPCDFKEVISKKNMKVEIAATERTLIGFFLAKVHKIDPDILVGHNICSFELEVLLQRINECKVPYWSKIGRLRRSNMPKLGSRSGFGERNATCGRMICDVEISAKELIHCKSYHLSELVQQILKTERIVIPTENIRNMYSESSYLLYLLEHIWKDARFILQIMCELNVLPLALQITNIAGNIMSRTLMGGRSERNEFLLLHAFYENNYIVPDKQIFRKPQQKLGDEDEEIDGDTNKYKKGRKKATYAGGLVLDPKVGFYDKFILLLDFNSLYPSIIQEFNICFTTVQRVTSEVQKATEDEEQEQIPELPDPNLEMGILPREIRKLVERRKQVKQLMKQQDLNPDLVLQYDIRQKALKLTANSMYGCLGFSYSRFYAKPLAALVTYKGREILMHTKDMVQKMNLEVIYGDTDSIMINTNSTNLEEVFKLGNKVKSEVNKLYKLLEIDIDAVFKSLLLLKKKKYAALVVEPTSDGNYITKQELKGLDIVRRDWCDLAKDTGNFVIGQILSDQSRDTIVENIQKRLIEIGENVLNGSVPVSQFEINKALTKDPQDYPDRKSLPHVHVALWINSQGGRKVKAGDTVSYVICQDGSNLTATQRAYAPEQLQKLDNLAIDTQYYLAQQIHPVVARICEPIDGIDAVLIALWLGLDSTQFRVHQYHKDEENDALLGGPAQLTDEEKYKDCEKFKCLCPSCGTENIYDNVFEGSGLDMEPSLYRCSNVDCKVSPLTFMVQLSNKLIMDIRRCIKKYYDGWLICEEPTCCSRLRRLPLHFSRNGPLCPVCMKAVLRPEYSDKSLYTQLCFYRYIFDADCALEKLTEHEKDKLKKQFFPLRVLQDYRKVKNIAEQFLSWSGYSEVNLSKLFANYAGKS
# In short: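 DNA polymerase α taken as a crude extract of mouse L1210 leukemia cells, assayed in a Bollum-type cell-free DNA synthesis system. Compounds added at different concentrations to the assay mixture before enzyme; initial reaction velocity measured.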
# L1210 = assay: Antitumor activity against mouse L1210 cells allografted in DBA/2J mouse assessed as survival at 30 mg/kg, ip dosed once daily on days 1 to 3 (reference value: 8.2 +/- 1.1 days); format: functional; conditions: route intraperitoneal
# [2] = Solubility in aqueous solvents; format: physicochemical; conditions: buffer
solubility [2],SMILES,IC50 (TA3) [µM],inhibitory concentration [1] [µM],Survival (L1210) [days]
,C/C(=N\NC(=N)N)c1ccc(NC(=O)Oc2ccc(/C(C)=N/NC(=N)N)cc2)cc1,180,170,
,C/C(=N\NC(=N)N)c1ccc(NC(=O)Nc2ccc(/C(C)=N/NC(=N)N)cn2)nc1,7,160,11
Insoluble,C/C(=N/NC(N)=S)c1ccc(NC(=O)Nc2ccc(/C(C)=N/NC(N)=S)cc2)cc1,,,
,C/C(=N\NC(=N)N)c1ccc(NC(=O)Nc2ccc(/C(C)=N/NC(=N)N)cc2)cc1,6,60,
,C/C(=N\NC(=N)N)c1ccc(NC(=O)Nc2ccc(/C(C)=N/NC(=N)N)cn2)cc1,7,,11.3
,Br.Br.C/C(=N\NC(=N)N)c1ccc(NC(=O)N(C)c2ccc(/C(C)=N/NC(=N)N)cc2)cc1,180,80,14.3
,Br.Br.C/C(=N\NC(=N)N)c1ccc(CNC(=O)NCc2ccc(/C(C)=N/NC(=N)N)cc2)cc1,90,,10.7
,Br.Br.C/C(=N/NC(=N)N)c1ccc(NC(=O)NCc2ccc(/C(C)=N/NC(=N)N)cc2)cc1,20,110,23
,C/C(=N\NC(=N)N)c1ccc(N(C)C(=O)N(C)c2ccc(/C(C)=N/NC(=N)N)cc2)cc1,100,310,1.7
,Br.Br.C/C(=N/NC(=N)N)c1ccc(CNC(=O)N(Cc2ccc(/C(C)=N/NC(=N)N)cc2)N=O)cc1,> 100,230,10.5
Insoluble,C/C(=N\O)c1ccc(NC(=O)Nc2ccc(/C(C)=N/O)cc2)cc1,,,

SMILES,solubility [2],IC50 (TA3) [µM],inhibitory concentration [1] [µM],Survival (L1210) [days]
C/C(=N/NC(=N)N[N+](=O)[O-])c1ccc(NC(=O)Nc2ccc(/C(C)=N\NC(=N)N[N+](=O)[O-])cc2)cc1,Insoluble,,,
